STEP block – STEP (human) phosphatase inhibition | P54829 | inhibition, % at 20 µM | recombinant STEP, OMFP fluorogenic substrate, fluorescence | 0.25% of 360,000 active;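 active = inhibition at 20 µM, scaled per plate between control wells, above about 37%, limit read from the data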;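 note: 0% = DMSO with enzyme and substrate and 100% = substrate only without enzyme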
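Assay system: isolated STEP enzyme / Timing: 20 min at room temperature, dark / Doses: 20 µM, 1% DMSO / Technique: fluorescence intensity, excitation 480 nm, emission 540 nm / Reagent: fluorogenic phosphatase substrate OMFP at 25 µM final / Measure: percent inhibition scaled to no-enzyme and uninhibited-enzyme controls, plate-pattern corrected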
SUMO1 PPI mod – modulators of human SUMO1-mediated protein-protein interactions | 0.33% of 360,000 active | SUMO1 binding to a labelled peptide, TR-FRET, 1 h | P63165 | inhibition, % at 20 µM; in the data active = inhibition above about 37%
Target sequence (P63165 whole entry, looked up): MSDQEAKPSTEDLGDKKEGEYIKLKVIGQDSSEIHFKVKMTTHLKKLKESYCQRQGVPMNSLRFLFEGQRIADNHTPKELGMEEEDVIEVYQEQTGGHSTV
Scp-1 inhibitor – Scp-1 (human) phosphatase inhibition; Recombinant Scp1, phosphopeptide, malachite green phosphate absorbance; Q9GZU7; 0.88% of 340,000 active; inhibition, % at 20 µM;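 active = inhibition above about 50% at 20 µM, limit read from the data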;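 note: plate controls were DMSO wells with enzyme for no effect and wells lacking enzyme for full effect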
Target sequence (Q9GZU7 76-261 limits assumed): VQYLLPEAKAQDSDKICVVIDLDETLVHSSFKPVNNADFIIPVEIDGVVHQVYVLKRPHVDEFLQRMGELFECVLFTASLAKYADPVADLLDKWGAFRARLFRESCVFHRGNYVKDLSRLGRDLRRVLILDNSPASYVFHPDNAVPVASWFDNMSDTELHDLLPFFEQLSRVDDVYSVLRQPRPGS
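Incubation: 45 min enzyme reaction at room temperature / System: truncated SCP-1 phosphatase (76-261aa) / Reagent: Phospho 17-mer peptide substrate / Buffer or medium: Acidic Tris acetate buffer with magnesium and detergent / Signal: absorbance at 630 nm / Doses: one concentration, 20 µM, with 1.0% DMSO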
NadD block – blocks S. aureus nicotinate mononucleotide adenylyltransferase | purified NadD enzyme, colorimetric absorbance read-out | inhibition, % at 20 µM | 0.78% of 360,000 active | AID 602399; in the data active = inhibition above about 26%
DNMT1 block – blocks human DNA methyltransferase DNMT1 | 0.83% of 360,000 active | P26358 | inhibition (reported as % activation of signal), % at 10 µM | DNMT1 molecular beacon, Hinp1I cleavage, fluorescence; in the data active = inhibition above about 50%
LMPTP block – blocks human LMPTP phosphatase; P24666; inhibition, % at 20 µM; recombinant LMPTP-A, OMFP fluorogenic substrate, fluorescence intensity; 0.22% of 360,000 active;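 active = compounds that cut the enzyme signal by at least half of the control window in the single-dose screen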;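 note: plate controls were DMSO wells with enzyme plus substrate for no effect and substrate without enzyme for full effect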
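Test system: LMPTP-A phosphatase enzyme. Amount: LMPTP-A at 0.625 nM final in the reaction. Reagent: OMFP substrate, 400 µM final. Times: 50 min at room temperature. Signal: endpoint fluorescence intensity from OMFP dephosphorylation. Read-out basis: % inhibition. Benchmarks: no-enzyme and uninhibited controls.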
* marks the source's active call; other numbers are inactive results; / = no result given. Only some compounds are listed: those with a hit (about 2.4% of all), similar ones and a draw of the others.

SMILES	STEP block	SUMO1 PPI mod	Scp-1 inhibitor	NadD block	DNMT1 block	LMPTP block
CCCCN(C(=O)c1cc(S(=O)(=O)N2CCCCCC2)ccc1OC)c1ccccc1	3	60*	-7	0	-2	2
O=C(N=Nc1c(O)[nH]c2ccc(F)cc12)c1ccc(NS(=O)(=O)c2cccs2)cc1	2	-4	-10	39*	48	53*
CN(CC(=O)N1CCN(c2ccccc2)CC1)C1CCCc2ccccc21 (stereo not given)	2	1	-8	1	-2	-2
Nc1ccccc1/C=C/c1ccccc1N	0	-10	-10	-5	-3	-4
Nc1nccnc1C(=O)OCC(=O)Nc1ccc2[nH]c(=O)[nH]c2c1	2	80*	10	14	2	3
COc1ccc(N(C)S(=O)(=O)c2cccc(C(=O)OCC(=O)Nc3cc(C)ccc3OC)c2)cc1	0	3	/	0	1	3
COc1ccc2c3c(cccc13)OC2=O	3	-23	-12	-1	3	-1
O=C(Nc1ccccc1Cl)c1ccccc1Cc1ccccc1	0	-2	-17	-7	-10	1
Cc1cccc(C(=O)O/N=C(/c2ccccc2)c2ccncc2)c1	4	40*	4	3	-1	1
Cc1ccc(NC(=O)CN(C)C(=O)CCOc2cccc(C)c2)cc1	0	2	-4	-7	-1	-1
CCN(CC)c1ccc(C(=O)NNC(=O)CNC(=O)c2ccco2)cc1	1	1	-6	4	1	-1
CN(C(=O)COC(=O)CNC(=O)c1ccc(C(C)(C)C)cc1)c1c(N)n(Cc2ccccc2)c(=O)[nH]c1=O	7	1	-3	2	0	0
CC(C)CC(=O)NC(NCC1CCCO1)C(Cl)(Cl)Cl (stereo not given)	-1	-2	-3	0	1	1
CC(=O)c1sc2nc(-c3cccs3)ccc2c1N	12	-13	-13	19	-16	2
COc1ccc(OCC(O)CNC(=O)c2c(-c3ccccc3)noc2C)cc1 (stereo not given)	3	4	-11	-3	1	0
Oc1c(C(Nc2nc3ccccc3s2)c2ccco2)ccc2cccnc12 (stereo not given)	-1	49*	-5	35*	-9	4
Cc1cnc(CN(C)C(=O)C2CCC(=O)N(CCc3ccc(Cl)cc3)C2)[nH]1 (stereo not given)	-3	40*	/	-2	5	-3
N=C1/C(=C\c2ccc(-c3cccc(C(=O)O)c3)o2)C(=O)N=C2SC=C(c3ccccc3)N12	23	89*	72*	49*	90*	80*
Oc1c(N=Nc2nn[nH]n2)ccc2ccccc12	3	50*	/	15	36	9
O=C1[C@H]2[C@@H](c3ccc(F)cc3)N3C(=O)N(c4cccc(Cl)c4)C(=O)[C@@]3(Cc3ccc(Cl)cc3)[C@H]2C(=O)N1C1CCCCC1	2	-2	-11	25	-5	2
NC(=O)CC(NC(=O)Cc1cccc2ccccc12)c1ccc(NCC2CC2)c([N+](=O)[O-])c1 (stereo not given)	2	-7	1	-1	32	2
COc1ccc(NC(=O)/C(C#N)=C/c2ccc(-c3ccccc3C(=O)O)o2)cc1	0	-11	-10	2	2	-1
O=C(/C=C/c1ccc(Br)o1)OCc1nc2ccsc2c(=O)[nH]1	89*	120*	86*	53*	104*	76*
CC1=NN(c2nc(-c3ccc(C)cc3)cs2)C(=O)C1N=Nc1cccc(O)c1 (stereo not given)	2	16	-4	38*	-8	3
C[C@@H]1CN([C@@H](C)CO)C(=O)CCCn2nncc2CO[C@H]1CN(C)S(=O)(=O)c1ccccc1F	0	0	/	2	4	0
O=C(OCCNc1nc(-c2ccccc2)nc2ccccc12)c1cccnc1	0	3	1	-3	-1	62*
O=C(NCCc1ccccc1)c1ccc(NS(=O)(=O)c2ccc3[nH]c(=O)[nH]c3c2)cc1	-1	2	1	-8	1	1
COc1ccc(CCn2c(C)cc(C(=O)COC(=O)c3ccc(NC(=O)CC#N)cc3)c2C)cc1	1	21	-11	40*	8	5
O=C(NC1CC1)c1cc(-c2ccco2)nc2ccccc12	20	40*	80*	12	90*	51*

Compound activity: PubChem BioAssay, Sanford-Burnham Center for Chemical Genomics
